Each structure is given as a SMILES string. In all, about 190,000 compounds went through this assay and about 10 (0.005%) were called active.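 Rule for the calls: active = diaphorase activity raised at least twofold by the compound at 20 µM; inactive = activation factor below 2.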 Only a selection was taken, and actives are over-represented in it overall.

The experiment in a line: compounds boosting diaphorase resazurin reduction – biochemical, uHTS, resorufin fluorescence, counter-screen for diaphorase-coupled primary assays, primary screen (AID 1229). The settings on record: Diaphorase/resazurin coupled assay, 16 min, at 20 µM, hits give high values, 1 = vehicle wells, 0 = NADH-free wells. In short, it runs like this: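 Material: Clostridium kluyveri diaphorase, purified enzyme; Quantity: enzyme 0.07 U/mL final; Medium: HEPES pH 7.4 buffer with MgCl2 and Tween 20; Dosing: single compound dose of 20 µM, 1% DMSO final; Schedule: 16 min reaction at room temperature; Measured by: red resorufin fluorescence at 544/590 nm excitation/emission.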
As to `O=C(NCCCn1ccnc1)c1cc(-c2ccccc2)on1`, the activation factor is 1 (inactive).

For `CC(=O)Nc1ccc(S(=O)(=O)Nc2ccc(-c3ccc4nnc(C)n4n3)cc2)cc1`, the activation factor was 1.1 (inactive).

`CCCN(CC(=O)Nc1ccc(OC)c(OC)c1)CC(=O)Nc1ccc(F)c(F)c1F`: the activation factor is 0.9 (inactive).

As for `COc1ccccc1C(=O)Nc1ccc(OCc2nnc3c4ccccc4c(C)nn23)cc1`, the activation factor was 0.8 (inactive).

For the molecule `O=C(NNC(=S)Nc1ccccc1)c1cccc(S(=O)(=O)N2CCOCC2)c1`, the activation factor was 0.9 (inactive).

On to `O=c1cc(CO)oc(C(Nc2cccc(C(F)(F)F)c2)c2ccccn2)c1O` (stereo not given), for which the activation factor is 0.7 (inactive).

As to `CCn1c(SCC(=O)Nc2ccc(C)cc2)nc2nc3c(cc2c1=O)CCCC3`, the activation factor is 0.9 (inactive).

As to `COc1ccc(CCNC(=O)CSc2nc3[nH]ncc3c(=O)n2-c2cccc(C(F)(F)F)c2)cc1OC`, the activation factor was 0.9 (inactive).

Consider `Cc1cc(C(=O)NNC(=S)NC(C)c2ccccc2)cs1` (stereo not given), for which the activation factor is 1 (inactive).

Regarding `O=C(CCC(=O)NNc1nc2ccccc2c2nc(-c3ccccc3)nn12)NCCCN1CCCC1=O`, the activation factor was 0.8 (inactive).

In the case of `Cn1c(=O)cc(OCC(=O)N2CCN(c3ccccc3F)CC2)c2ccccc21`, the activation factor was 0.9 (inactive).

Regarding `O=[N+]([O-])c1ccccc1SNc1ccccn1`, the activation factor was 0.8 (inactive).

On to `COc1ccc(C(=O)O/N=C(\N)Cc2ccc(Cl)cc2Cl)cc1OC`, for which the activation factor is 1 (inactive).

On to `Cc1cc(NS(=O)(=O)c2ccc(NC(=O)c3cccc(OC(F)F)c3)cc2)nc(C)n1`, for which the activation factor was 1 (inactive).

In the case of `CCOC(=O)C(NC(=O)CC(C)C)(Nc1sc2c(c1C(N)=O)CCCC2)C(F)(F)F` (stereo not given), the activation factor is 0.9 (inactive).

For the molecule `O=C(CCc1n[nH]c(=O)[nH]c1=O)N/N=C/c1ccc(Br)o1`, the activation factor is 1 (inactive).

For `CCO[C@H]1OC(C(=O)NCc2ccccc2)=C[C@@H](c2coc3ccccc3c2=O)[C@@H]1CCCO`, the activation factor was 0.8 (inactive).

For the molecule `CC(C)(C)OC(=O)N/N=C/c1cn(-c2ccccc2)nc1-c1cccnc1`, the activation factor is 1 (inactive).

Turning to `CCC1S/C(=N/N=C/c2ccco2)NC1=O` (stereo not given), the activation factor is 0.9 (inactive).

For `[O-][n+]1onc2c1CCc1[nH]c(-c3ccccc3)nc1-2`, the activation factor is 0.9 (inactive).

On to `CCC(C)N(C(=O)COC(=O)C1C(C(=O)OC)=C(C)NC(C)=C1C(=O)OC)C1CCS(=O)(=O)C1` (stereo not given), for which the activation factor was 0.9 (inactive).

Take `N/C(=N\OC(=O)CCc1ccccc1)c1cccnc1`: the activation factor is 1 (inactive).

Regarding `Cc1cc(NC(=O)CSc2nc3ccccc3n2CC(C)C)no1`, the activation factor is 0.8 (inactive).

Consider `Cc1cc(F)ccc1S(=O)(=O)Nc1ncnc2scc(-c3ccc(F)cc3)c12`, for which the activation factor was 0.8 (inactive).

As for `Cc1cccc(OCCNC(=O)CSc2ccc(C(F)(F)F)cc2[N+](=O)[O-])c1`, the activation factor was 0.9 (inactive).

Regarding `O=C(NC1CCCC1)C(NS(=O)(=O)c1ccc(Br)s1)c1ccccc1` (stereo not given), the activation factor was 0.9 (inactive).

In the case of `O=C(O)COc1ccc(/C=N/O)cc1Br`, the activation factor was 0.9 (inactive).

Take `NC(N)=N/N=C/c1ccc(OCc2ccc(Cl)cc2Cl)cc1`: the activation factor is 2.2 (active).

As to `Cc1ccccc1C(CC(=O)c1cccs1)C(C#N)C#N` (stereo not given), the activation factor was 0.9 (inactive).

On to `O=C(Nc1ccccc1Cc1ccccc1)c1ccc2c(c1)SC1=NS(=O)(=O)CCN12`, for which the activation factor was 0.9 (inactive).

Turning to `CCOc1ccc(NS(=O)(=O)c2cc(C)c(C)cc2C)cc1`, the activation factor was 0.8 (inactive).

As to `CC(C)=CCCC1(C)C=Cc2c(ccc3c2[nH]c2cc(O)c(C)cc23)O1` (stereo not given), the activation factor is 0.8 (inactive).

As for `CSc1cc(C)[nH]c(=O)n1`, the activation factor was 0.9 (inactive).

`Cc1cc(C)cc(OCC(=O)NNC(=O)CCN2C(=O)c3ccccc3C2=O)c1`: the activation factor is 0.9 (inactive).

Consider `CCOc1ccc(C(C)=O)cc1COC(=O)c1cnc(Cl)c(Cl)c1`, for which the activation factor was 0.8 (inactive).

Consider `CC(C)(C)CC(C)(C)NCC(O)COCCOc1ccc(Br)cc1` (stereo not given), for which the activation factor was 0.9 (inactive).

With `CNc1[nH]ncc1[N+](=O)[O-]`, the activation factor was 1 (inactive).

With `CCOC(=O)C(CC)/C(C)=N\NC(=O)c1cccc(C)c1` (stereo not given), the activation factor was 0.9 (inactive).

Consider `CCOc1ccc(OCc2cccc(C(=O)N(CC)CC)c2)cc1`, for which the activation factor was 0.8 (inactive).

For the molecule `Fc1cc(Br)ccc1NC(=S)Nc1cccnc1`, the activation factor was 1 (inactive).

Turning to `O=C(Nc1ccc2c(c1)OCO2)c1sc2cc(Cl)ccc2c1Cl`, the activation factor is 1 (inactive).

Turning to `O=C(/C=C/c1ccc2c(c1)OCO2)NCc1cn2cc(Cl)ccc2n1`, the activation factor was 1.1 (inactive).

`CN(Cc1ccc2nsnc2c1)Cc1nc(Cc2cccc(F)c2)no1`: the activation factor was 0.8 (inactive).

As to `CC(=O)C1=C(O)C(=O)N(c2cccnc2)C1c1ccc([N+](=O)[O-])cc1` (stereo not given), the activation factor was 0.9 (inactive).

In the case of `Cc1ccc(OCCOCCOc2ccc(Br)cc2/C=N\NC(=O)c2ccncc2)cc1`, the activation factor was 0.8 (inactive).

For the molecule `Cc1ccc(C(=O)N/C(=C\c2cccs2)C(=O)NCCc2ccccn2)cc1C`, the activation factor is 0.7 (inactive).

Take `Cc1ccc(NC(=O)OCCNC(=O)c2ccncc2)cc1`: the activation factor is 1 (inactive).

`O=c1[nH]c2cccnc2n(CCNc2ncc(C(F)(F)F)cc2Cl)c1=O`: the activation factor was 0.8 (inactive).

Take `CN(C)c1ccc(C2Nc3ccccc3C(=O)N2NS(=O)(=O)c2ccccc2)cc1` (stereo not given): the activation factor was 0.9 (inactive).

As for `O=C(O)c1cccc(NC(=O)c2cc(-c3cccc(Cl)c3)nc3ccccc23)c1`, the activation factor was 0.8 (inactive).

As for `COc1cccc(CNC(=O)c2n[nH]c3ccccc23)c1`, the activation factor was 1 (inactive).

With `COc1cccc(-n2nc(C(=O)N3CCN(Cc4ccccc4)CC3)c3ccccc3c2=O)c1`, the activation factor was 0.8 (inactive).

Regarding `O=C(c1ccc(F)cc1)n1cc(C(=S)N2CCOCC2)c2ccccc21`, the activation factor is 1 (inactive).

For `COc1ccc(/C=C/C(=O)c2ccc(NS(=O)(=O)c3ccc(C)cc3)cc2)cc1O`, the activation factor is 0.7 (inactive).

For the molecule `COC(=O)/C(C#N)=C/c1occc1C`, the activation factor is 0.9 (inactive).

With `O=C1/C(=C/c2cccs2)CCC1C1CCCC1` (stereo not given), the activation factor was 0.9 (inactive).

`C#CCOCCOCCOCCNc1nc(N2CCN(C(=O)[C@H](CCCCN)n3cc([C@@H](N)C(C)CC)nn3)CC2)nc(N2CCN(C(=O)[C@H](Cc3ccc(O)cc3)n3cc([C@@H](N)C(C)CC)nn3)CC2)n1` (stereo not given in full): the activation factor was 1.7 (inactive).

For the molecule `Oc1c(Br)cccc1/C=N/Nc1c(F)c(F)c(F)c(F)c1F`, the activation factor was 1 (inactive).

As for `O=C(CNC(=O)c1ccccc1)NCC(=O)OCC(=O)c1ccccc1`, the activation factor was 1.1 (inactive).

As for `C[n+]1ccc(/C=C/c2c[nH]c3ccccc23)cc1`, the activation factor was 1 (inactive).

`Cc1cccc(-n2c(Cc3cc(=O)[nH]c(=O)[nH]3)nnc2SCC(=O)Nc2cccc(C(F)(F)F)c2)c1`: the activation factor was 1 (inactive).

As to `NC(N)=N/N=C/c1ccc(Cl)c([N+](=O)[O-])c1`, the activation factor is 1 (inactive).

`COC(=O)N/N=C/c1ccc(-c2ccc(Cl)c(Cl)c2)o1`: the activation factor is 0.9 (inactive).

On to `CCOC(=O)C(C)Sc1nnc(CSc2nc3nc(C)cc(C)n3n2)o1` (stereo not given), for which the activation factor is 1 (inactive).

Take `Cc1ccc(/C(N)=N/OC(=O)COc2ccc(Cl)c(C)c2)cc1`: the activation factor is 0.9 (inactive).

For the molecule `O=C1CC(=O)Nc2cc(S(=O)(=O)N3CCN(c4cccc(C(F)(F)F)c4)CC3)ccc2N1`, the activation factor was 1 (inactive).

Turning to `CCOC(=O)C1CCN(C(=O)c2ccccc2N(C)S(=O)(=O)c2ccccc2)CC1`, the activation factor was 1 (inactive).

`CC(C)Oc1c(Br)cc(Br)cc1/C=N/NC(N)=S`: the activation factor is 1 (inactive).

Take `O=C1NC2(CCCCCC2)C(=O)N1CCS(=O)(=O)Oc1ccccc1`: the activation factor is 1 (inactive).

Consider `CCOC(=O)c1c(/N=C/c2cc(C)ccc2O)sc2c1CCC2`, for which the activation factor is 1 (inactive).

Regarding `COc1ccc(CNC(=O)CN2CCC(n3nnc4cc(F)ccc43)CC2)cc1`, the activation factor was 0.8 (inactive).

`Cn1cnnc1Sc1ccc(CN2CCN(C3CCCC3)C(CCO)C2)o1` (stereo not given): the activation factor is 1 (inactive).

As for `CNC(=S)NNC(=O)c1cccn(Cc2ccccc2)c1=O`, the activation factor was 1 (inactive).

For the molecule `CCn1cc(-c2cc(C(=O)O)on2)c(C)n1`, the activation factor is 0.9 (inactive).

On to `Cc1ccc(NC(=O)Nc2ccccc2)c(Br)c1`, for which the activation factor was 0.9 (inactive).

(Values after PubChem BioAssay AID1229 (Sanford-Burnham Center for Chemical Genomics, 2008).)
